Compound activity: PubChem, several laboratories
p97 ATPase inh: inhibitors of human p97 ATPase, primary screen, biochemical; actives 0.42% (n = 220,000); recombinant p97 ATPase, Kinase-Glo ATP luminescence, 3 h; inhibition, % at 8 µM; Transitional endoplasmic reticulum ATPase (Homo sapiens), P55072; in the data active = inhibition above about 15%;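 also: 0% = DMSO vehicle and 100% = wells lacking enzyme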
Target sequence (P55072 whole entry, looked up): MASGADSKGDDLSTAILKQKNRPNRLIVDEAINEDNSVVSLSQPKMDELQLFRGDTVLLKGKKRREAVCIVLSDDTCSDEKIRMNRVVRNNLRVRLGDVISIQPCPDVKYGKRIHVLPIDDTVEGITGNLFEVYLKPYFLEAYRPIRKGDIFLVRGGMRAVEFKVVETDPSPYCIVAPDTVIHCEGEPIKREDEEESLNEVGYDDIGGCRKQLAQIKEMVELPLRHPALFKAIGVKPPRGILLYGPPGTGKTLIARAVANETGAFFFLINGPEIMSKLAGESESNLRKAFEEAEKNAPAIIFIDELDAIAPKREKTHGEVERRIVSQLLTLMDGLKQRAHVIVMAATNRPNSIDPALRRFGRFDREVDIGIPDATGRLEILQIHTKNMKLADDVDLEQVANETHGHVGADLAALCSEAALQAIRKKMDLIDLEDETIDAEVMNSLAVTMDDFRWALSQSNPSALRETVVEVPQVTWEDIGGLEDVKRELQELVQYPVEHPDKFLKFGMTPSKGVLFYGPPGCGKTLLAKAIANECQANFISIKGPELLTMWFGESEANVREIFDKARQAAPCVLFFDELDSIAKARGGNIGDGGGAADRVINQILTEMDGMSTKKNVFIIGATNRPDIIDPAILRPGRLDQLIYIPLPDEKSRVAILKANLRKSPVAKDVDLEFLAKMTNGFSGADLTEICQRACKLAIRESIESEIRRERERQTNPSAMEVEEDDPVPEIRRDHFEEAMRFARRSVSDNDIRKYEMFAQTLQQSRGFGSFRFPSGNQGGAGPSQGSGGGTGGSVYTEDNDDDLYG
MDM2 E3 inh: MDM2-luciferase reporter signal enhancers, primary screen, MDM2 E3 ligase inhibitor project, cell-based, luminescence, 1536-well; E3 ubiquitin-protein ligase Mdm2 (Homo sapiens), Q00987; cell-based MDM2 ubiquitination luciferase reporter, 2 h; 0 = plate control, 100 = twice control, blank-subtracted; signal enhancement, % at 5 µM; actives 0.11% (n = 210,000);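 active = signal enhancement of 30% or more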;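 also: luminescence tracks abundance of the self-degrading MDM2-luciferase fusion protein; higher signal means inhibition of MDM2 E3 ligase activity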
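test system = mammalian cells stably expressing self-ubiquitinating, self-degrading MDM2 E3–luciferase fusion | quantity = 2000 cells/well | incubation = cell settling 4 h, compound treatment 2 h, both 37 °C | signal = luminescence with SteadyLite reagent, 15 min at room temperature | evaluation = % enhancement relative to plate controls after blank subtraction | benchmarks = plate controls and plate blanks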
PKD1 kinase inh: inhibitors of human PKD1 kinase, biochemical, fluorescence polarization; Serine/threonine-protein kinase D1 (Homo sapiens), Q15139; PKD1 kinase fluorescence polarization assay; inhibition, % (no concentration beside the values); actives 0.056% (n = 200,000); in the data active = inhibition above about 50%
ROMK primary: ROMK potassium channel modulators, primary screen, cell-based, thallium flux, MLSMR library | ATP-sensitive inward rectifier potassium channel 1 (Homo sapiens), P48048 | Tet-inducible ROMK, thallium flux fluorescence; actives lie on both sides | B-score at 10 µM | actives 2% (n = 130,000);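 active = signal ratio slope over the read window, or its plate-corrected B-score, at least 3 SD from the plate mean, either direction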;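 also: B-score of the F/F0 ratio slope over 7 to 12 s after thallium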
KCC2 mod: KCC2 cotransporter modulators, thallium flux, primary screen, cell-based, HEK293 KCC2, FluoZin-2 fluorescence, MLSMR; KCC2 cells, thallium flux FluoZin-2 fluorescence; B-score of Tl+ flux slope (higher = more flux/activation; lower = inhibition) at 10 µM; actives 2.2% (n = 190,000); AID 1456, 2008;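 active = thallium flux slope and its plate-corrected score both differing from the plate sample mean at a set confidence after two filtering rounds, in either direction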;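 also: slope of fluorescence scaled to starting intensity during 10 to 20 s after thallium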
DTT redox prof: compounds producing H2O2 with reducing agent – biochemical, NIH compound library profiling, artefact control for MLSCN library redox annotation, primary screen | activation, % at 10 µM | actives 0.03% (n = 200,000) | DTT-dependent redox cycling H2O2, phenol red/HRP absorbance; 100% = 100 µM peroxide control, 0% = buffer | AID 878, 2007;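 active = activation of at least 50% relative to the plate's high and low controls in the primary single-dose screen; inactive = activation below 50%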;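 also: compound incubated with DTT at 0.8 mM final as the reducing agent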
ROMK retest: ROMK channel modulator hit retest, confirmation, cell-based, thallium flux, duplicate, resupplied hits; actives 54% (n = 3,000); shares compounds with ROMK primary; fluorescence ratio; active compounds read low; normalized thallium flux (F/F0 slope) at 10 µM;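 active = Flux at 10 µM at least 3 SD below or above vehicle control mean in one or both replicates; inconclusive = no clear call, values can overlap the other calls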
Numbers without * were called inactive; i = inactive; ? = inconclusive; nt = not tested or not shown. Only some compounds are listed: those with a hit (about 3.4% of all), similar ones and a draw of the others.

SMILES	p97 ATPase inh	MDM2 E3 inh	PKD1 kinase inh	ROMK primary	KCC2 mod	DTT redox prof	ROMK retest
COc1ccccc1N1C(=O)C2C(C(=O)c3ccccc3)=NN(c3ccccc3)C2C1=O (stereo not given)	1	-3	nt	nt	-1.7	nt	0.063*
COc1ccc(Cn2nnnc2C(c2cc3cc(C)ccc3[nH]c2=O)N2CCN(C)CC2)cc1 (stereo not given)	5	-10	-1	-3	-0.086	0	0.076
Cn1c(SCc2nnc3n2CCCCC3)nc2ccccc21	1	16	-6	nt	0.29	2	0.081
Cc1cnc2ncc3sccc3c2c1	1	-10	1	-3.6*	-1.7	0	0.059*
Cc1ccc(C2C(C(=O)c3cccs3)=C(O)C(=O)N2c2nnc(C)s2)cc1 (stereo not given)	2	-3	5	-2.3	-0.99	0	0.052*
NC(=O)c1ccccc1N/C=C/C(=O)c1ccc(Cl)cc1	-15	-10	-1	0.87	-0.55	0	nt
COc1ccccc1S(=O)Cc1ccc(C(=O)O)o1 (stereo not given)	1	5	6	nt	0.51	-3	nt
O=c1c([N+](=O)[O-])cc(C(F)(F)F)cn1Cc1c(Cl)cccc1Cl	2	-8	-17	nt	0.043	3	0.073
CCCC(c1nnnn1C1CCCCC1)N1CCN(c2ncccn2)CC1 (stereo not given)	-2	-7	3	nt	nt	0	nt
CS(=O)(=O)c1ccc2nc(NC(=O)c3ccco3)sc2c1	-7	-29	-3	nt	1.2	0	nt
CCCC(c1nnnn1Cc1cccs1)N1CCN(C)CC1 (stereo not given)	2	-9	0	-0.24	0.43	-1	nt
CN(C)CCNC(=O)c1scc2c1CCCC2	7	nt	nt	nt	0.54	nt	0.076
O=C(COC(=O)c1ccc([N+](=O)[O-])o1)c1ccccc1	4	-5	7	1	0.6	10	nt
COc1ccc(/C=C(\CC(=O)O)c2nc3ccccc3s2)cc1O	5	-17	-2	0.44	-0.37	1	nt
CC1CC2C3CCC4=CC(=O)C=CC4(C)C3(F)C(O)CC2(C)C1(O)C(=O)CO (stereo not given)	-3	-5	nt	-0.42	-0.14	nt	nt
O=C1c2ccccc2C(=O)N1CCCCN(C(=O)c1cc2ccccc2oc1=O)c1ccc(Cl)cc1	1	1	-12	-2.3*	-0.43	0	0.077
COc1ccc(CC(=O)NNC(=O)COc2ccc(Br)cc2C)cc1OC	2	11	-20	0.31	0.62	0	nt
CC1(C)Cc2c(sc3nc(SCC(=O)NCc4ccco4)n(-c4ccccc4)c(=O)c23)CS1	6	-18	-6	1	0.21	1	0.055*
COc1ccc(-n2c(SCC(=O)Nc3ccccc3)nnc2-c2ccoc2C)cc1	-6	1	2	-0.24	-0.19	0	nt
CCOC(=O)/C=C1\SCC(=O)N1CC(=O)NC12CC3CC(CC(C3)C1)C2	1	-18	-2	1.8	-1	0	nt
Cc1ccc(C)c(N2CCN(C(=O)c3ccc(CSc4nc5ccncc5[nH]4)cc3)CC2)c1	3	nt	4	-4.2*	-1.9	1	0.072
Cc1nn(-c2ccccc2)c(N2CCCC2)c1/C=N/NC(=O)c1cccc(S(=O)(=O)Nc2ccc(Cl)cc2)c1	4	-8	3	nt	0.12	0	0.087
Cn1c(SCCC#N)nnc1-c1ccccc1F	3	-16	1	0.73	0.024	-1	nt
CN(C)S(=O)(=O)c1cccc2nsnc12	2	-17	0	0.14	nt	-1	nt
C/C(=N\NC(=O)Cc1ccccc1)c1cccs1	2	9	1	-0.03	0.031	-4	nt
SMILES	p97 ATPase inh	MDM2 E3 inh	PKD1 kinase inh	ROMK primary	KCC2 mod	DTT redox prof	ROMK retest
Cc1cccc(NC(=S)NNC(=O)c2sccc2C)c1	-2	-4	-5	0.44	1.9	0	nt
O=S(=O)(NCCN1CCOCC1)c1ccc(Cl)s1	2	-17	4	-0.15	0.94	-2	nt
COCCNC(=O)/C(C#N)=C/c1ccc(SC)cc1	7	-1	-1	-3.9*	-0.12	0	0.049*
Cc1cc(-c2nnnn2-c2ccc(C(F)(F)F)cc2)no1	2	-12	nt	nt	-0.61	nt	nt
CCCOc1ccc(/C=N\NC(=O)CCc2n[nH]c(=O)[nH]c2=O)cc1OC	-4	10	4	3.4*	0.62	0	0.089
CSc1cc(C)c(OCC(=O)Nc2ccc(NC(C)=O)cc2)c(C)c1	-1	6	-10	nt	nt	0	nt
COc1ccccc1C1=NC(c2ccc(C)cc2)N=C1C (stereo not given)	1	0	4	-2.7*	-0.49	-2	0.075
O=C(N/N=C/c1ccc(-c2cccc(C(F)(F)F)c2)o1)c1ccccc1Br	-10	-21	5	nt	nt	1	nt
O=C(CS(=O)(=O)c1c[nH]c2ccccc12)NC1CCCCC1	-2	-28	0	nt	0.41	0	nt
N#C/C(=C\c1ccc(OCc2cccc(C(=O)O)c2)cc1)C(=O)NCc1ccco1	13	-22	nt	nt	-2.2	nt	0.039*
O=c1oc(/C=C/c2ccccc2)nc2sc3c(c12)CCC3	2	-30	-4	-3.7*	nt	0	0.045*
Cc1ccc(CNC(=O)CS(=O)Cc2nc(-c3ccccc3C)oc2C)cc1 (stereo not given)	0	-6	-10	nt	-2.6	-1	nt
COC(=O)CC1C(=O)NCCN1C(=O)CSc1nc2ccccc2o1 (stereo not given)	0	-11	15	-0.45	1.4	1	nt
COc1cc(C)nc(NC(=O)COc2ccc(Cl)cc2C)n1	0	-23	-2	nt	0.68	2	?
COc1ccc(Oc2ccccc2C=O)cc1	0	-10	1	nt	nt	3	?
